{"data": "Assay results from different studies", "target": "Tyrosine-protein kinase SYK (SYK, Homo sapiens, UniProt P43405)", "note": "Protocols differ between the studies behind these lines."}
{"Structure (SMILES)": "N#CC1(c2ccccn2)CCN(Cc2cc(C(=O)O)c(=O)n3ccccc23)CC1", "assay": "cell-free assay, competition with immobilised ligand", "setting": "1 µM", "endpoint": "remaining binding", "value": "92%"}
{"Structure (SMILES)": "Cn1cc(-c2cc(F)cc(N3CCn4c(cc5c4CCCC5)C3=O)c2CO)cc(Nc2ccc(N3CCN(C4COC4)CC3)cn2)c1=O", "assay": "enzyme activity, inhibitor", "setting": "0.1 µM", "endpoint": "inhibition", "value": "12%"}
{"Structure (SMILES)": "C#Cc1n[nH]c2c(-c3cn([C@@H](C)c4ccccn4)c(=O)[nH]c3=O)cc(F)cc12", "assay": "enzyme activity, inhibitor", "setting": "0.1 µM", "endpoint": "inhibition", "value": "3.3%"}
{"Structure (SMILES)": "Nc1ncc(-c2nc(N3CCOCC3)nc(N3CCOCC3)n2)c(C(F)F)n1", "assay": "binding, competition with immobilised ligand", "setting": "10 µM", "endpoint": "remaining binding", "value": "61%"}
{"Structure (SMILES)": "Cn1cc(-c2cccc(N3CCc4c(sc5c4CC(C)(C)C5)C3=O)c2CO)cc(Nc2ccncn2)c1=O", "assay": "enzyme activity, inhibitor", "setting": "1 µM", "endpoint": "inhibition", "value": "0%"}
{"Structure (SMILES)": "O=c1[nH]c2ccccc2n1C1CCN(Cc2ccc(-c3[nH]c4cc5ncnc5cc4nc3-c3ccccc3)cc2)CC1", "assay": "cell-free assay", "setting": "0.5 µM", "endpoint": "remaining signal", "value": "97.9%"}
{"Structure (SMILES)": "Cc1nn(C)cc1-c1nc2c(N3CCN(Cc4ccc(Cl)cc4)CC3)c(Cl)cnc2[nH]1", "assay": "binding, competition with immobilised ligand", "setting": "1 µM", "endpoint": "remaining binding", "value": "100%"}
{"Structure (SMILES)": "COc1ncccc1-c1cnn2ccc(N3CCN(C(=O)OC(C)C)CC3)nc12", "assay": "binding, competition with immobilised ligand", "setting": "1 µM", "endpoint": "remaining binding", "value": "100%"}
{"Structure (SMILES)": "Cn1cncc1[C@@](O)(COc1ccc(C#N)cc1-c1ccc(OC(F)(F)F)cc1)c1ccc(C#N)cc1", "assay": "cell-free assay, competition with immobilised ligand", "setting": "1 µM", "endpoint": "remaining binding", "value": "100%"}
